Test results reported in publication PMC9218157 (Heliyon, 2022).
Marks after values point to notes of the source that are not given here.

Legend:
[1] = ABTS cation radical scavenging activity; settings: mean ± SE; concentration showing 50% of antioxidant activity
In short: (§1)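 Procedure taken from a cited method; the paper gives no reagent levels, times or read-out wavelength. Test compounds were a pyridine Schiff base ligand and its Cu(II) and Zn(II) complexes, with butylated hydroxyanisole (BHA) as positive control.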

[2] = target: T1, type-VI B porcine pancreatic α-amylase (Sus scrofa, UniProt P00690); assay: Inhibition of α-amylase; type: biochemical
T1 sequence (P00690 16-511): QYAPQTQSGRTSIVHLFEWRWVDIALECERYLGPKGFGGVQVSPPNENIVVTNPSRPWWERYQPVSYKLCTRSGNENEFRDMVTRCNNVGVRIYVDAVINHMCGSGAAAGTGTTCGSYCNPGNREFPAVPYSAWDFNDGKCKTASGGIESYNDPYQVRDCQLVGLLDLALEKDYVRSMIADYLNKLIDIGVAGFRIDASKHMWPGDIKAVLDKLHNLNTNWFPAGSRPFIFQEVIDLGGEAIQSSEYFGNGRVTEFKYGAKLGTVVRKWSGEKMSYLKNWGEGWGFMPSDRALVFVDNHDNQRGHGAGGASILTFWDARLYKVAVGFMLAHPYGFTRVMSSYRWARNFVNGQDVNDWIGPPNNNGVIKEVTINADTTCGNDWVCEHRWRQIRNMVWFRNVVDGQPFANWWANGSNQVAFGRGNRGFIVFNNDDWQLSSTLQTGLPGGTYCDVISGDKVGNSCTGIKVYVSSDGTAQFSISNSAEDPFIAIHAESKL

[3] = Superoxide anion radical scavenging activity; settings: mean ± SE; concentration showing 50% of antioxidant activity
In short: as §1

[4] = DPPH free radical scavenging activity; settings: mean ± SE; concentration showing 50% of antioxidant activity
In short: as §1

- EC50 Radical scavenging activities ABTS [1]: 4.65 ± 0.61^d mg/mL
- IC50 [2]: 11.3 mM
- EC50 Radical scavenging activities Superoxide [3]: 5.25 ± 2.35^d mg/mL
- EC50 Radical scavenging activities DPPH [4]: 3.10 ± 0.47^d mg/mL
SMILES: COc1cc(C=Nc2ccc([N+](=O)[O-])cn2)ccc1O [HL, 2-methoxy-4-(((5-nitropyridin-2-yl)imino)methyl)phenol]
